Measured values from the EternaBench riboswitch data.

System: MS2 coat protein
Experiment: apparent Kd, MS2 coat protein; higher = weaker binding; RNA-MaP array; FMN 200 µM where present
Procedure, shortened: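 Designs were transcribed by stalled E. coli RNA polymerase on Illumina sequencing-chip clusters. They were titrated with SNAP-549-labelled MS2 coat protein from 0.7 or 1.5 nM, doubling to 3 µM, without and then with constant ligand. Buffer: 100 mM Tris-HCl pH 7.5, 80 mM KCl, 4 mM MgCl2, BSA, DTT, yeast tRNA, Tween-20. Green signal was normalised to red-channel RNA signal and control-cluster median Fmax. Apparent Kd is the median of filtered per-cluster binding-curve fits.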

[1] = designed as: OFF switch for flavin mononucleotide, no ligand
[2] = ligand present: flavin mononucleotide, designed as: OFF switch for flavin mononucleotide
[3] = designed as: ON switch for flavin mononucleotide, no ligand
[4] = ligand present: flavin mononucleotide, designed as: ON switch for flavin mononucleotide

Sequence | apparent Kd [1] [nM] | apparent Kd [2] [nM] | apparent Kd [3] [nM] | apparent Kd [4] [nM]
AAAAGAAUAAAAGGAUAUAGGAAAGGAAGUGUACUAGAAGGUUUGUUAACAUGAGGAUCACCCAUGUGCUCAGACACAGGGUGC | 124 | 167 |  | 
GUAGCACAAGCAAAUGUAACAUGAGGAUCACCCAUGUGUUAUGAGGAUAUGGAUGUGAAGUUAAUCCAGAAGGCAUUAUGCUAC |  |  | 25.2 | 13.2
UGAUAGGACAGAGGAUAUACGUGCUAGAGAUACUAGCAAAGUUUCUUGACAUGAGGAUCACCCAUGUAGAAGGCUGUCCUAUCU | 5.74 | 12.3 |  | 
CGCUCUAUAUAUUUGGCAAGUAUCAGAAGGCGUUACAUGAGGAUCACCCAUGUUUUGAAUAGUAACGAGGAUAUGAUAUGAGCG | 22 | 24.2 |  | 
UGAGUGUGAGGAUAUAUGGUAGGGAUGAAGGGAUAGAAUUAGUAGAAGGUACAUGAGGAUCACCCAUGUUAGGA | 24.4 | 21.9 |  | 
CCCUACGUUUCGUAGCAGUGUCAUCGAGAAGGCCCUGACAUGAGGAUCACCCAUGUUGUUACAUGGGAGGAUAUCGAUGAUCCC |  |  | 18.6 | 5.47
GGAGCACACAUUAACAUGAGGAUCACCCAUGUCAAAAGACAUGAGGAUAUGGAUCCGAAAAGGAUCCAGAAGGCAUUGUGCUCC |  |  | 372 | 28.2
ACAUACGAUAGUAUGCCUGAGGGCAGAAGGCACAUGAGGAUCACCCAUGUAACGAUCUCUUCAAGUGAGGAUAUGUGCUCAUUG | 49.8 | 52.2 |  | 
CGCUACUGCCAGAAGGACAUGAGGAUCACCCAUGUAGGAUAUGGGUGACGAGGACCAGUGUAGAGAAACUACGCUACAGUAGCG |  |  | 89.4 | 47.5
GUCUUCCUAGGAUAUACAUGAGGAUCACCCAUGUACAGUUUCGUCUUGGGAUACUCGCGUAGAAGGAGGUGGAU | 31.9 | 23.4 |  | 
UUGGACCUCGUAGGAUAUGUAGGAUAUUCCUACAUGAGGAUCACCCAUGUUGACAUGGAAGAAGGACAGAAGGACGAUGUCCAU |  |  | 311 | 5.32
UUAUGAGAGCAGGAUAUCUUAUUUUUUUUUUAUGGAGAAGGGCUCACAUGAGGAUCACCCAUGUGGUCCUAGAU | 27.9 | 54.4 |  | 
UGGUGAAGUGUAGGAUAUGGAGAUGGGUUUUGGCCAGAAGGACAUGAGGAUCACCCAUGUGGUAGAGGGUUGGUGGUAGCUCGU | 62.4 | 49.8 |  | 
UGUCGGAGCAGAGGAUAUUACAUGAGGAUCACCCAUGUAUGAGCCAAUAGCUGGAAACAGCAAUGUAAGAAGGCUGCUCCGACA | 19.1 | 206 |  | 
AAUAUAAGAGCUGGUAACUCAAGAACAUGAGGAUCACCCAUGUAGGAUAUCAGCACGAUAAGUGCUGAGAAGGACAUCCAGCUC | 15.3 | 19 |  | 
GCGUAAUAGGUGUAGCUAGUCGUGCAAGAAGGGUGGUGAACAUGAGGAUCACCCAUGUGGUCAAUACAGGAUAUUGCUAUACGC |  |  | 572 | 139
GGGUACAUCGGAGGAUAUCAUGUAAAUACAUGAGGAUCACCCAUGUCGAUGGAGACAACGGAGAUUGAGAAGGCCGAUGUACCG |  |  | 952 | 108
CUAAAUCAUGUAGGAUAUGCAUGGCGAAGCUACGCAGAAGGACAUGAGGAUCACCCAUGUCUCUCCGUCUGCAUACAGACGGAG | 20.1 | 123 |  | 
AGAAAUUAGUGAGGAUAUGCAUAAUGUGUAGCUGCAGAAGGCACGGACCACAAGACAUGAGGAUCACCCAUGUGGUAUAUAGAU | 25.9 | 29.3 |  | 
UACAUGUGAGGAUAUGUACGAAGCCCGGCUGGGCCUCGCAGGCAGAAGGCACAUGAGGAUCACCCAUGUGACCG | 15.9 | 53.4 |  | 
CCGUCGCACCAGAAGGCGUGAUCCACUGCGGCACGAGGAUAUGGUACAUGAGGAUCACCCAUGUCGCGAUGGAAAGCAAUCACG |  |  | 151 | 24.1
GUCUCACAUGAGGAUCACCCAUGUGAGGAUAUGGAUUCGCUGGCCGUAGCCAGUGGAUCCAGAAGGCGCAUGAU | 20.5 | 22 |  | 
UAGGGCGAGUUAUGUACAAGAUACAUGAGGAUCACCCAUGUGUAGGAUAUGACCCUUAUCGCUGGUCAGAAGGGCACGAGAAUC | 74.1 | 94.2 |  | 
GCGAAGAACGAGAAGGCCACUACAUGAGGAUCACCCAUGUCGUGGUGUAUUGGAGGAUAUCGAUCGGCGUCUCAUGAGGACAUA | 5.35 | 5.44 |  | 
AGGUCGUGAGGAUAUCGUCCCGUGAGCAGUAGUUGCGCGGGUGAGAAGGCACAUGAGGAUCACCCAUGUCAUCC | 24.9 | 74.4 |  | 
GACGGGAAUGAGAAGGGUCACAUGAGGAUCACCCAUGUGCUCUUCGCCGUGACAGGAUAUCAUUGCCGCCAGGUUAGAUUUUUG | 7.87 | 22.3 |  | 
UCGCGGUGAGGAUAUAGGUCAAUGCAGGGUCACCAGAUUGCCUAGAAGGCACAUGAGGAUCACCCAUGUGGUAG | 49 | 157 |  | 
GCAAAGCCUGACAUGAGGAUCACCCAUGUUAGAUUGUUAUGUCAGGAUAUUGUCUAGACACUAGACAAGAAGGGAUGCUUUGCA |  |  | 386 | 38.4

Sequence | apparent Kd [1] [nM] | apparent Kd [2] [nM] | apparent Kd [3] [nM] | apparent Kd [4] [nM]
GCAUGCAUAGCGAUAUGAUCGAGAGAUCAUGUCGCUAAAUUUAGAAGGACAUGAGGAUCACCCAUGUAGGAUAUGGGAGCAUGA |  |  | 44.6 | 11.5
CUGUGACGGUGCGCAAGUGGACGUAGAAGGGUCACAUGAGGAUCACCCAUGUGGGCCUGCUAGUGACAGGAUAUACGUUCGUAC | 13.7 | 38.3 |  | 
CAUUAAUUGAUUAUUGUAUUUAUACAGGAUAUGUAACAUGAGGAUCACCCAUGUAUACAUGGGAAACAGAAGGGUAUUUAUAGA | 31.9 | 25.6 |  | 
GAUGGAGAGCAGGAUAUCUUGGGUAAGCAUCAUAGAGAAGGGCUCACAUGAGGAUCACCCAUGUGGUCCAAGAA | 14.2 | 56 |  | 
GUGGAACAUGAGGAUCACCCAUGUGAGGAUAUAGGUUUUUGGGAAAAACUAGGAGAAACUAGAAGGCGCAAGAA | 29.4 | 27.6 |  | 
GGGUAGUGAGGAUAUCGUUGUUAGGAGGAGUAGGUAGGAGGCGAGAAGGCACAUGAGGAUCACCCAUGUAUGAA | 26.8 | 29 |  | 
CUCUUGAGUCAGGAUAUCGUGAGGCUAAUAAUACGAGAAGGGACAACAUGAGGAUCACCCAUGUGGUCGAAGAG | 32.9 | 78.3 |  | 
UGUCGGAGCAGAGGAUAUUACAUGAGGAUCACCCAUGUAUGAACCAAUACCUGGAAACAGCAAUGUAAGAAGGCUGCUCCGACA | 12.5 | 141 |  | 
CUUCAGUCAGGAUAUGUUAAUCUCGCCACUCCACGAGCCGGACAGAAGGGACAUGAGGAUCACCCAUGUUAGAC | 30 | 22.4 |  | 
AGUACACAUGAGGAUCACCCAUGUGAGGAUAUCGAUGUCCCAGGGCGGGUGCGGGACUCGAGAAGGCACUUGGU | 47 | 154 |  | 
CAGCGGGUCUUCAGGGUAAUGAACAUGAGGAUCACCCAUGUGCAGGAUAUGACGGAUCCGCACCGUCAGAAGGGCACUAAGUGA | 26.7 | 32.5 |  | 
AGUGCGUAUGUGAGGAUAUGCUGGUCCUUGGCUCGGCAGAAGGCACAUGAGGAUCACCCAUGUGGUGUCGUACG | 62.2 | 412 |  | 
UGAACCAUGACAUGAGAUGACAUGAGGAUCACCCAUGUGUACAAGGAUAUGUUGGUCGACGAUCGGCAGAAGGUGUAAUGGGAU | 58.9 | 196 |  | 
GGUCGUCACAUGAACAUGAGGAUCACCCAUGUAAAUUCUCAUGAGGAUAUGGAUCCUAAUUGGAUCCAGAAGGCGUGGACGACC |  |  | 953 | 457
AGUAACAGAGGAUAUACUAUUUUAUGUGUUUGUUGUUUUAAACAUGAGGAUCACCCAUGUAGAAGGCUGAAUAA | 21.4 | 24.1 |  | 
GAAUAAUUGAUCCAUUUUUAAAACAUGAGGAUCACCCAUGUGCAGGAUAUCGAUAGUUUUAGAUUCGAGAAGGGCAAGAACUGU | 88.2 | 149 |  | 
CGAUGGCAUGUAGGAUAUCGAGCUCAAAGAGCUCGAGAAGGACAUGAGGAUCACCCAUGUCCUCACAGACAGUGAGGGCUAUCG | 22.3 | 54.7 |  | 
ACCUGACAUGAGGAUCACCCAUGUGAGGAUAUGUACAUCAGGAAAAAAAAACUGAUGUACAGAAGGCACUUGGG | 25.4 | 37.1 |  | 
CGUUAAUAUCGAGGAUAUGUCUAGACACAUGAGGAUCACCCAUGUAUGUGUAUAGAAGGCGAUAUUAACAGCAUGUUACAUGCA |  |  | 43 | 15.6
CGAGUGUAAGGAUAUUCGGCACUAGGGACCACCCUAGUGUAGAAGAAGGUACAUGAGGAUCACCCAUGUGGUUA | 369 | 428 |  | 
AAAAGCUCAGGAUAUACGGUCUGUUGUUGAGAAAUAUCGAAACAUGAGGAUCACCCAUGUAGAAGGGAGCGAAA | 223 | 599 |  | 
AUGAGUGUAAUGAUUGAGCCACUGCAGGAUAUCACAUGAGGAUCACCCAUGUGUCAGCCUCGGAGUGAGAAGGGCGGUUUCUUA | 5.38 | 10.6 |  | 
GGCACACAUGAGGAUCACCCAUGUGAGGAUAUGUUAGUUUCGGCCAAAGCCGAAAUUAACAGAAGGCACAUGCC | 14.9 | 26.4 |  | 
GUUGUUACUGAGGAUAUUAUUUUAUUCGAUUGAUAAGAAGGCAGUACAUGAGGAUCACCCAUGUGGGUAGUUUG | 355 | 586 |  | 
AACCACCGCACGGACACGUCGAGUCAGGAUAUACAUGAGGAUCACCCAUGUGAAGGCCGGCUCAUGUAGAAGGGACAGGCGUUG | 11.4 | 15.7 |  | 
GGAUAGGACAGAGGAUAUACGUGCUAGAGAUACUAGCUAAAUUUCCUCACAUGAGGAUCACCCAUGUAGAAGGCUGUCCUAUCG | 15 | 412 |  | 
UUAGGCUUCUAGAAGGCAGUCCAGCUGGAGGACUGAGGAUAUAGGCACCUAACAUGAGGAUCACCCAUGUUAGUGAUUCCUCAA | 38.7 | 73 |  | 
